ChEMBL document CHEMBL3286172, “Exploring the role of 2-chloro-6-fluoro substitution in 2-alkylthio-6-benzyl-5-alkylpyrimidin-4(3H)-ones: effects in HIV-1-infected cells and in HIV-1 reverse transcriptase enzymes” (J Med Chem, 2014)

What was measured:
[1] = Selectivity index, ratio of CC50 for human MT4 cells to EC50 for wild type HIV-1 NL4-3 infected in human MT4 cells; assay type: toxicity, cell-based; conditions: read-out: Ratio CC50/EC50
How it was run: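 Ratio of CC50 to EC50, both from MTT readings in MT-4 cells at day 5. CC50 was taken in mock-infected cells and EC50 in cells infected with wild-type NL4-3. Values are means of at least two experiments.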

[2] = system: Human immunodeficiency virus 1; assay: Fold resistance, ratio of EC50 for HIV-1 harboring NNTRI-resistant reverse transcriptase Y181C mutant infected in human MT4 cells to EC50 for wild type HIV-1 NL4-3 infected in human MT4 cells; assay type: functional
How it was run: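 MT-4 cells infected with HIV-1 mutant (K103N or Y181C) or wild-type NL4-3, with drug present. […] Fold resistance is the mutant EC50 divided by the wild-type NL4-3 EC50. EC50 values are means of at least two experiments.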

[3] = system: Human immunodeficiency virus 1; assay: Fold resistance, ratio of EC50 for HIV-1 harboring NNTRI-resistant reverse transcriptase K103N mutant infected in human MT4 cells to EC50 for wild type HIV-1 NL4-3 infected in human MT4 cells; assay type: functional
[4] = system: Human immunodeficiency virus 1; assay: Antiviral activity against HIV-1 harboring NNTRI-resistant reverse transcriptase K103N mutant infected in human MT4 cells assessed as inhibition of virus-induced cytopathic effect by MTT method; assay type: functional, organism-based; conditions: Human immunodeficiency virus 1, MT4
[5] = Cytotoxicity against human MT4 cells assessed as induction of cell death by MTT method; assay type: cell-based
How it was run: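 Mock-infected MT-4 cells exposed to a range of drug concentrations. Viability read by MTT colorimetry at day 5. […] Top concentration was limited where compound precipitated in the culture medium. Means of at least two experiments.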

[6] = system: Human immunodeficiency virus 1; assay: Fold resistance, ratio of ID50 for HIV-1 recombinant NNTRI-resistant reverse transcriptase K103N mutant to ID50 for wild type HIV-1 recombinant reverse transcriptase
How it was run: (§1)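 Recombinant wt or mutant HIV-1 RT, purified to >95%, at 2-4 nM. RNA-dependent DNA polymerase activity with 0.5 µg poly(rA)/oligo(dT)10:1 (0.3 µM 3'-OH ends), 10 µM [3H]-dTTP and 8% final DMSO. Incorporation was sampled at 2-min intervals. ID50 came from fitting to a fully non-competitive model. Ratio is ID50 mutant/ID50 wt. Means of at least three experiments.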

[7] = system: Human immunodeficiency virus 1; assay: Antiviral activity against HIV-1 harboring NNTRI-resistant reverse transcriptase Y188L mutant infected in human MT4 cells assessed as inhibition of virus-induced cytopathic effect by MTT method; assay type: functional, organism-based; conditions: Human immunodeficiency virus 1, MT4
How it was run: (§2)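 MT-4 lymphoid cells infected with HIV-1 carrying RT K103N, Y181C or Y188L, with a range of drug concentrations present. Viable cells counted by MTT colorimetric assay at day 5 post-infection. […] Highest concentration tested was limited by precipitation in culture medium. Means of at least two experiments.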

[8] = system: Human immunodeficiency virus 1; assay: Antiviral activity against wild type HIV-1 NL4-3 infected in human MT4 cells assessed as inhibition of virus-induced cytopathic effect by MTT method; assay type: functional, organism-based; conditions: Human immunodeficiency virus 1, NL4-3, MT4
How it was run: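 MT-4 lymphoid cells infected with wild-type HIV-1 NL4-3 while exposed to a range of drug concentrations. Viable cells counted by tetrazolium (MTT) colorimetry at day 5 post-infection. Means of at least two experiments.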

[9] = system: Human immunodeficiency virus 1; assay: Fold resistance, ratio of ID50 for HIV-1 recombinant NNTRI-resistant reverse transcriptase L100I mutant to ID50 for wild type HIV-1 recombinant reverse transcriptase; how it was run: as §1
[10] = system: Human immunodeficiency virus 1; assay: Fold resistance, ratio of EC50 for HIV-1 harboring NNTRI-resistant reverse transcriptase Y188L mutant infected in human MT4 cells to EC50 for wild type HIV-1 NL4-3 infected in human MT4 cells; assay type: functional
How it was run: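 HIV-1 NL4-3 (wt) or Y188L mutant infection of MT-4 cells across a range of drug concentrations. Viable cells were counted by MTT at day 5 post-infection. […] Fold resistance is mutant EC50 over wt EC50. Means of at least two experiments.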

[11] = system: Human immunodeficiency virus 1; assay: Antiviral activity against HIV-1 harboring NNTRI-resistant reverse transcriptase Y181C mutant infected in human MT4 cells assessed as inhibition of virus-induced cytopathic effect by MTT method; assay type: functional, organism-based; conditions: Human immunodeficiency virus 1, MT4; how it was run: as §2
[12] = system: Human immunodeficiency virus type 1 reverse transcriptase (Human immunodeficiency virus 1), Q72547 [L100I]
[13] = molecular target: Human immunodeficiency virus type 1 reverse transcriptase (Human immunodeficiency virus 1) (UniProt Q72547)
[14] = system: Human immunodeficiency virus 1; assay: Fold resistance, ratio of ID50 for HIV-1 recombinant NNTRI-resistant reverse transcriptase Y181I mutant to ID50 for wild type HIV-1 recombinant reverse transcriptase
How it was run: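 RNA-dependent DNA polymerase activity with 0.5 µg poly(rA)/oligo(dT)10:1 (0.3 µM 3'-OH ends), 10 µM [3H]-dTTP and 8% final DMSO. Incorporation was sampled at 2-min intervals. ID50 came from fitting to a fully non-competitive model. Means of at least three experiments.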

[15] = system: Human immunodeficiency virus type 1 reverse transcriptase (Human immunodeficiency virus 1), Q72547 [K103N]

SMILES	selectivity ratio [1]	Ratio EC50 [2]	Ratio EC50 [3]	EC50 [4] [nM]	CC50 [5] [nM]	Ratio [6]	EC50 [7] [nM]	EC50 [8] [nM]	Ratio [9]	Ratio EC50 [10]	EC50 [11] [nM]	ID50 [12] [nM]	ID50 [13] [nM]	Ratio [14]	ID50 [15] [nM]
CC[C@H](C)Sc1nc([C@H](C)c2c(F)cccc2Cl)cc(=O)[nH]1 (racemic)	> 3540	113	111	1220	> 39000	229	7400	11	24	673	1240				
CCCSc1nc(C(CC)c2c(F)cccc2Cl)c(C)c(=O)[nH]1 (racemic)	> 115	108	81	2100	> 3000	126	> 3000	26	48		2800	240	5	700	630
CCC(c1nc(SC2CCCC2)[nH]c(=O)c1C)c1c(F)cccc1F (racemic)	2730	100	91	1000	30000		1600	11		145	1100	110	5		380
CC(C)Sc1nc(C(C)c2c(F)cccc2Cl)cc(=O)[nH]1 (racemic)	> 37500	3750	550	1100	> 75000		30700	2		15350	7500	340	8		1300
CCC(C)Sc1nc(C(CC)c2c(F)cccc2F)c(C)c(=O)[nH]1 (racemic)	> 3750	375	250	200	> 3000		900	0.8		1125	300	48	6		140
CC[C@@H](C)Sc1nc([C@@H](C)c2c(F)cccc2Cl)cc(=O)[nH]1	> 1110	281	118	5560	> 52000	365	> 51600	47	4		13200				
CCC(C)Sc1nc(O)c(C)c(C(C)c2c(F)cccc2F)n1 (racemic)	> 3330	79	122	110	> 3000		> 3000	0.9			71	670	31		1700
CCCSc1nc(C(C)c2c(F)cccc2Cl)cc(=O)[nH]1 (racemic)	> 25000	767	297	890	> 75000		7900	3		2633	2300	500	8		1300
Cc1c(O)nc(SC(C)C)nc1C(C)c1c(F)cccc1F (racemic)		120	270	270			> 3000	1			120	280	3		580
CCC(c1nc(SC(C)C)[nH]c(=O)c1C)c1c(F)cccc1F (racemic)	> 7500	187	132	530	> 30000		270	4		67	750	210	4		310
CCCSc1nc(C(CC)c2c(F)cccc2F)c(C)c(=O)[nH]1 (racemic)	> 250			> 3000	> 3000	70	> 3000	12	37		> 3000	220	6	600	420
CCc1c(C(C)c2c(F)cccc2F)nc(SC2CCCC2)[nH]c1=O (racemic)	> 19			> 3000	> 3000	100	> 3000	160	65		> 3000	130	2	900	200
CC[C@@H](C)Sc1nc([C@@H](C)c2c(F)cccc2Cl)c(C)c(=O)[nH]1				150	> 70400	69	3300	1.4	37		890				
CC[C@H](C)Sc1nc([C@H](C)c2c(F)cccc2Cl)c(C)c(=O)[nH]1 (racemic)				> 70000	> 70400		> 70000	43900	0.1		64000				
CCCCSc1nc(C(C)c2c(F)cccc2F)c(CC)c(=O)[nH]1 (racemic)	> 53			> 3000	> 3000	130	> 3000	57	93		> 3000	280	3	1000	390
CC[C@@H](C)Sc1nc([C@H](C)c2c(F)cccc2Cl)c(C)c(=O)[nH]1				15	> 70400	101	390	0.06	41		87				
CC(c1cc(=O)[nH]c(SC2CCCC2)n1)c1c(F)cccc1Cl (racemic)	> 237000	10000	3000	900	> 71000		> 71000	0.3			3000	1100	15		1800
CCCCSc1nc(C(C)c2c(F)cccc2Cl)cc(=O)[nH]1 (racemic)				1100	> 73000	220	5600	0.3	60		3900	600	10		2200
CC[C@H](C)Sc1nc([C@@H](C)c2c(F)cccc2Cl)cc(=O)[nH]1	> 507		53	7640	> 73000		> 73300	144	4		> 73300				
CC[C@H](C)Sc1nc([C@@H](C)c2c(F)cccc2Cl)c(C)c(=O)[nH]1				> 47000	> 47000		> 47000	3660	0.2		> 47000				
CCC(C)Sc1nc(Cc2c(F)cccc2Cl)c(C)c(=O)[nH]1 (centres undefined)	> 1550	111	115	5400	> 73000		> 73000	47			5200				
